Experiments:
[1] = biological target: T1, Integrin alpha-V/beta-3 (Homo sapiens, UniProt P05106+P06756); assay: Inhibition of integrin alpha-v/beta-3 mediated M21 cell adhesion to vitronectin with monoclonal antibody P1F6; format: functional, cell-based
Procedure, shortened: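 M21 human melanoma cells were freshly harvested and plated on vitronectin-coated surfaces into serial inhibitor dilutions, with αvβ5-blocking mAb P1F6 present so attachment is αvβ3-dependent. Attached cells were counted after 1 h by lysosomal hexosaminidase. IC50 by curve fitting, mean of two independent determinations.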

[2] = biological target: T2, Integrin alpha-V/beta-5 (Homo sapiens, UniProt P06756+P18084); assay: Inhibition of integrin alpha-v/beta-5 mediated UCLAP-3 cell adhesion on vitronectin; format: functional, cell-based
T2 sequence (P06756 31-889 limits assumed): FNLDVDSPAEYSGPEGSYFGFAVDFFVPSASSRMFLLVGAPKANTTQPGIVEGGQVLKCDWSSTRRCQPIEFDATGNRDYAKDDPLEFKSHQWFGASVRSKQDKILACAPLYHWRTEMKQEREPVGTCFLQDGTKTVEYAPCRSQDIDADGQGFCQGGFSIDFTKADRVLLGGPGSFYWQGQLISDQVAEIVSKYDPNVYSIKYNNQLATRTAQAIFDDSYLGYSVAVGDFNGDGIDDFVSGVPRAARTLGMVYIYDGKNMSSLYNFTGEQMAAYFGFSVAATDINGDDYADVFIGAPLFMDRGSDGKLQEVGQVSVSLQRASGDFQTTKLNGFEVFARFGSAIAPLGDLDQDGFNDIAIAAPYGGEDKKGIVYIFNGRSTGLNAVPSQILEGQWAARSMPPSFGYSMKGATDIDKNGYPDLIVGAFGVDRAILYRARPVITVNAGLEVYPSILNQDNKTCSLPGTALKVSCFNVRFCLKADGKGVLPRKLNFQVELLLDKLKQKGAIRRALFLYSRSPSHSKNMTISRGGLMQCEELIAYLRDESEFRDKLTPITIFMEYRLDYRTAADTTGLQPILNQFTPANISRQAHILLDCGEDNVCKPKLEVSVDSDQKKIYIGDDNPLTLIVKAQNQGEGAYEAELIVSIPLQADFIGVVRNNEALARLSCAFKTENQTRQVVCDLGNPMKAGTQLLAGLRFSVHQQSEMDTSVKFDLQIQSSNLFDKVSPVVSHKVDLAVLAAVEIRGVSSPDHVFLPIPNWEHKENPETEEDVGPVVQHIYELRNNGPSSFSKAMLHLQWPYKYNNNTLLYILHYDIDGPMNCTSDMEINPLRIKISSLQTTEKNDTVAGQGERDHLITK
T2 sequence (P06756 891-1048 limits assumed): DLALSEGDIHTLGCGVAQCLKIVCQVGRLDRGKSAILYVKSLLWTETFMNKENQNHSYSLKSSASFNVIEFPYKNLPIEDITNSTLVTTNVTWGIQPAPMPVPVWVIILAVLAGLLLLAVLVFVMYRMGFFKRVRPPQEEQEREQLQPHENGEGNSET
T2 sequence (P18084 24-799 limits assumed): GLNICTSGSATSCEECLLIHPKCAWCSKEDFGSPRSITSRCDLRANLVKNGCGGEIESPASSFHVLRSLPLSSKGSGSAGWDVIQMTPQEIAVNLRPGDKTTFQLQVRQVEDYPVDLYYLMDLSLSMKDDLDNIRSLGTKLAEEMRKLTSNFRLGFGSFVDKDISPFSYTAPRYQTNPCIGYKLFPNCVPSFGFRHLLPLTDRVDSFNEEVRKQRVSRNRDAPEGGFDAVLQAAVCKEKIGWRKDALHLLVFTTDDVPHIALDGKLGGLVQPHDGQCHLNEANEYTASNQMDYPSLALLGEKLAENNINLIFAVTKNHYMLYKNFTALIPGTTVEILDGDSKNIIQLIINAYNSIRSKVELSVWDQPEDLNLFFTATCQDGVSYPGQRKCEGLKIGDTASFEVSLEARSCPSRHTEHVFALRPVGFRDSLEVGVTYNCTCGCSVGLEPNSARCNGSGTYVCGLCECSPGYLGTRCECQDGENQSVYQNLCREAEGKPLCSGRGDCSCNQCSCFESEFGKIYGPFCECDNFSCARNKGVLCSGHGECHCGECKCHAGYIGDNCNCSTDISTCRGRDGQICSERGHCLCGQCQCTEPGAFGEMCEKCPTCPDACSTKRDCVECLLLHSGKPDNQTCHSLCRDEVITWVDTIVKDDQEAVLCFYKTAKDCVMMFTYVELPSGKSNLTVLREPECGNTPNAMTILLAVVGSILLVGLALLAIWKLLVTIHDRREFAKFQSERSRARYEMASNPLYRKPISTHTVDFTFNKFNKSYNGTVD
Procedure, shortened: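 UCLAP-3 human lung adenocarcinoma cells attach to vitronectin exclusively via αvβ5. Freshly harvested cells were plated on vitronectin-coated surfaces into serial inhibitor dilutions. Attachment was measured at 1 h by lysosomal hexosaminidase cell count. IC50 by curve fitting, mean of two independent determinations.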

[3] = biological target: Integrin alpha-IIb/beta-3 (Homo sapiens, UniProt P05106+P08514); assay: Inhibition of fibrinogen binding to human platelet glycoprotein alpha IIb beta3 integrin
Integrin alpha-IIb/beta-3, sequence (P05106 27-788 limits assumed): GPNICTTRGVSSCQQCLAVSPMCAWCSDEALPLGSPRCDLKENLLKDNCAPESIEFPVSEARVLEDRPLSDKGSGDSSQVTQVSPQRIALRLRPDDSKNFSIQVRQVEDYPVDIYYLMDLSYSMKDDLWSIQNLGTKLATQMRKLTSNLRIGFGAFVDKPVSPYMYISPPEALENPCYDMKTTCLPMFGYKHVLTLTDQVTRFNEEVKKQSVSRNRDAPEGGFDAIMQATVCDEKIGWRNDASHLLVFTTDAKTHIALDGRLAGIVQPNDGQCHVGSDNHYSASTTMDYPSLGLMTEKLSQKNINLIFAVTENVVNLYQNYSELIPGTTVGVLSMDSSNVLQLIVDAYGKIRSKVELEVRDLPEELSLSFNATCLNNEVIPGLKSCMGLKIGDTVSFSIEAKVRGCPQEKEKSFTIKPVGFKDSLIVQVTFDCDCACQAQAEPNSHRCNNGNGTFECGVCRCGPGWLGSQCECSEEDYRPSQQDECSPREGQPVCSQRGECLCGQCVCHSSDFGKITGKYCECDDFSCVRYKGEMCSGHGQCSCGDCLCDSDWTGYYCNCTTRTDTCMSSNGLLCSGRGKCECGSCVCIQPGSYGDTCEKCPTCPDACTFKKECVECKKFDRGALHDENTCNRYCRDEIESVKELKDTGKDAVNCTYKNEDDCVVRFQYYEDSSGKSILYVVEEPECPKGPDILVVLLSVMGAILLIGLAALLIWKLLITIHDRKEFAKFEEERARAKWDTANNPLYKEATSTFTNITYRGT
Integrin alpha-IIb/beta-3, sequence (P08514 32-887 limits assumed): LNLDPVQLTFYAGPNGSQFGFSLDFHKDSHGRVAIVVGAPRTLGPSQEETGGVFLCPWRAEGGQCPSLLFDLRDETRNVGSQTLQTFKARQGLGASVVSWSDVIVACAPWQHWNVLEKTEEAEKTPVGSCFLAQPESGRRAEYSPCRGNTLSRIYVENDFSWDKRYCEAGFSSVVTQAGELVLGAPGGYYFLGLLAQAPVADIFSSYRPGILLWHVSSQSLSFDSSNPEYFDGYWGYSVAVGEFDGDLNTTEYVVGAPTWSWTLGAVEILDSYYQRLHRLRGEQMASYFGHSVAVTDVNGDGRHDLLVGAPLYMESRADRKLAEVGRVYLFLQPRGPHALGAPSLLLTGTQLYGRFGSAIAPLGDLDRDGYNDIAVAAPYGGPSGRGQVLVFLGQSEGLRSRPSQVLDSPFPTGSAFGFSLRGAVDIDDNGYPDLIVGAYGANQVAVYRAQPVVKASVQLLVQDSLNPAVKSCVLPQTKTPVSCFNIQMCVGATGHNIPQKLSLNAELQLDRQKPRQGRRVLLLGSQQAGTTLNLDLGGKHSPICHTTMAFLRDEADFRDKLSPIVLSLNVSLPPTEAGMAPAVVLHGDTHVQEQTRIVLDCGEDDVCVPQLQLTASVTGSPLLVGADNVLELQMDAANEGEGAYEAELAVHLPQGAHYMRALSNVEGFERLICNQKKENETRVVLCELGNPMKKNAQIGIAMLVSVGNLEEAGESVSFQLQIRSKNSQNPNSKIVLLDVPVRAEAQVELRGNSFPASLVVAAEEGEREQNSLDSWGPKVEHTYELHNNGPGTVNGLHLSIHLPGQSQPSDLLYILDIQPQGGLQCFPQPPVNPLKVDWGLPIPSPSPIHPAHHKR
Integrin alpha-IIb/beta-3, sequence (P08514 891-1039 limits assumed): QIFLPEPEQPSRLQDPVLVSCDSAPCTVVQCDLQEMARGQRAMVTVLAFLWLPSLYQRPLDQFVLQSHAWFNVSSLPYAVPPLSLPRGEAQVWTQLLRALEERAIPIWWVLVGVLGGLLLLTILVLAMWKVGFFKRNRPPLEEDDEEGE

[4] = biological target: T2, Integrin alpha-V/beta-5; assay: Inhibition of vitronectin binding to recombinant human alphaV-beta5 integrin; format: protein-complex assay
Procedure, shortened: (§1)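 Isolated-integrin ELISA. Plates were coated by adsorption from neutral buffer with 1 µg mL^-1 integrin: recombinant human αvβ3, αvβ5 or αvβ6, or αIIbβ3 isolated from human platelets. The plate was blocked with BSA. Biotinylated ligand (1 µg mL^-1) was added with serial inhibitor dilutions: human serum vitronectin for αvβ3/αvβ5, fibronectin for αvβ6, fibrinogen for αIIbβ3. Bound biotin was detected with peroxidase anti-biotin and TMB.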

[5] = biological target: T1, Integrin alpha-V/beta-3; assay: Inhibition of vitronectin binding to recombinant human alphaV-beta3 integrin; format: protein-complex assay; procedure, shortened: as §1
[6] = biological target: T3, Integrin alpha-V/beta-6 (Homo sapiens, UniProt P06756+P18564); assay: Inhibition of integrin alpha-v/beta-6 mediated UCLAP-3 cell adhesion to fibronectin; format: functional, cell-based
T3 sequence (P06756 31-889 limits assumed): as the sequence (P06756 31-889 limits assumed) above
T3 sequence (P06756 891-1048 limits assumed): as the sequence (P06756 891-1048 limits assumed) above
T3 sequence (P18564 22-788 limits assumed): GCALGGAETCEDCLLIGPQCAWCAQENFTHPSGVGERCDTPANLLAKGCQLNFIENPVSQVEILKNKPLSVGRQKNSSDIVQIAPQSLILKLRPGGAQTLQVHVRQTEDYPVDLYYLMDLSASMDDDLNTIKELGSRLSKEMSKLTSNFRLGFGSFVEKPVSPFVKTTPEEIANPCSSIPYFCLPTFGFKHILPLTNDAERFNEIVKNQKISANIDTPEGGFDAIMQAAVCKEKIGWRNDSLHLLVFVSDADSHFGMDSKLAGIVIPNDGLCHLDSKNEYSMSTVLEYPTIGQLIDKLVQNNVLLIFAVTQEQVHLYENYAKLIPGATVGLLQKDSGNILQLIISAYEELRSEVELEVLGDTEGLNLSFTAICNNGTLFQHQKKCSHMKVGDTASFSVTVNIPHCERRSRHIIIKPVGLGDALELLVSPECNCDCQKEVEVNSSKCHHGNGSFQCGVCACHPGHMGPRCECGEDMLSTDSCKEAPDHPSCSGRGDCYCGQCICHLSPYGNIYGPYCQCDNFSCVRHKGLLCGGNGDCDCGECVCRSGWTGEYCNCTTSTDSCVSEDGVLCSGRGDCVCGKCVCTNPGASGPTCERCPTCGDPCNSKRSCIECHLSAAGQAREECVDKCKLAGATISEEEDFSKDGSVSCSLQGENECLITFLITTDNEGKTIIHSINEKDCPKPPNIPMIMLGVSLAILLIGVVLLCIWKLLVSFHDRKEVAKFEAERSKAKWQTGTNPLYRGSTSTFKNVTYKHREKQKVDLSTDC

[7] = biological target: T3, Integrin alpha-V/beta-6; assay: Inhibition of fibronectin binding to recombinant human alphaV-beta6 integrin; format: protein-complex assay; procedure, shortened: as §1

T1 sequence (P05106 27-788 limits assumed): as the sequence (P05106 27-788 limits assumed) above
T1 sequence (P06756 31-889 limits assumed): as the sequence (P06756 31-889 limits assumed) above
T1 sequence (P06756 891-1048 limits assumed): as the sequence (P06756 891-1048 limits assumed) above

| Compound | IC50 [1] | IC50 [2] | IC50 [3] | IC50 [4] | IC50 [5] | IC50 [6] | IC50 [7] |
| --- | --- | --- | --- | --- | --- | --- | --- |
| O=C(O)CC(NC(=O)CNC(=O)CCCNc1ccccn1)c1cccc([N+](=O)[O-])c1 (centres undefined) | 6900 nM | 1200 nM | 7300 nM | 42 nM | 13 nM | 90 nM | 4 nM |
| C[C@H]1C(=O)N[C@@H](CCCN=C(N)N)C(=O)NCC(=O)N[C@@H](CC(=O)O)C(=O)N[C@H](Cc2ccccc2)C(=O)N1C | 3900 nM | 1300 nM | 6000 nM | 662 nM | – | 37000 nM | 2400 nM |
| N=C(N)NCCCCC(=O)NNC(=O)NC(CC(=O)O)c1ccccc1 (centres undefined) | > 50000 nM | 43000 nM | – | 26 nM | – | 9600 nM | 460 nM |
| Cc1ccnc(NCCCC(=O)NCC(=O)NC(CC(=O)O)c2ccc(-c3cccc4ccccc34)cc2)c1 (centres undefined) | 3000 nM | 20000 nM | 4230 nM | 5170 nM | 8 nM | 200 nM | 0.04 nM |
| O=C(O)CC(NC(=O)CNC(=O)CCCCNc1ccccn1)c1ccc(-c2ccccc2)cc1 (centres undefined) | 9500 nM | 26000 nM | 4050 nM | 2670 nM | 0.45 nM | 100 nM | 0.6 nM |

Now from value to compound:

| IC50 [1] | IC50 [2] | IC50 [3] | IC50 [4] | IC50 [5] | IC50 [6] | IC50 [7] | Compound |
| --- | --- | --- | --- | --- | --- | --- | --- |
| > 50000 nM | 21000 nM | 580 nM | 1600 nM | 53 nM | 2100 nM | 61 nM | Cc1ccnc(NCCCCCCC(=O)NC(CC(=O)O)c2cccc([N+](=O)[O-])c2)c1 (centres undefined) |
| 12000 nM | 5000 nM | > 10000 nM | 2500 nM | 64 nM | 300 nM | 1.7 nM | Cc1ccnc(NCCCCC(=O)NNC(=O)NC(CC(=O)O)c2cc(Cl)cc(Cl)c2)c1 (centres undefined) |
| 20000 nM | 18000 nM | > 10000 nM | 5700 nM | 6 nM | 1600 nM | 44 nM | Cc1ccnc(NCCCCC(=O)NNC(=O)CC(CC(=O)O)c2cc(Cl)cc(Cl)c2)c1 (centres undefined) |
| 16000 nM | 2000 nM | > 10000 nM | 350 nM | 53 nM | 300 nM | 0.4 nM | Cc1ccnc(NCCCCC(=O)NCC(=O)NC(CC(=O)O)c2cc(Cl)cc(Cl)c2)c1 (centres undefined) |
| 970 nM | 24000 nM | 3000 nM | 8700 nM | 4 nM | 3800 nM | 53 nM | Cc1ccnc(NCCCCC(=O)NNC(=O)CC(CC(=O)O)c2ccc(-c3ccccc3)cc2)c1 (centres undefined) |
| 24000 nM | 27000 nM | > 10000 nM | 39 nM | 14 nM | 30 nM | 0.15 nM | Cc1ccnc(NCCCC(=O)NCC(=O)NC(CC(=O)O)c2cccc(OC(F)(F)F)c2)c1 (centres undefined) |

Source: ChEMBL document CHEMBL1135730, “Nanomolar small molecule inhibitors for alphav(beta)6, alphav(beta)5, and alphav(beta)3 integrins” (J Med Chem, 2002)
